GalR3 antag: blocks the human galanin receptor 3 | O60755 | HEK293 GalR3-CNG cAMP membrane potential fluorescence; galR3 body fused to GalR1 C-terminus | inhibition, % at 3 µM | 360,000 tested, 0.44% active;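 active = inhibition above the screen-wide average plus 3 SD, cut at about 13% in these data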;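 note: forskolin and galanin both at EC90 stimulate the cells; cAMP rise reported by CNG channel membrane potential dye signal; 0% = forskolin plus galanin with DMSO and 100% = forskolin alone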
Target sequence (O60755 1-299 limits assumed): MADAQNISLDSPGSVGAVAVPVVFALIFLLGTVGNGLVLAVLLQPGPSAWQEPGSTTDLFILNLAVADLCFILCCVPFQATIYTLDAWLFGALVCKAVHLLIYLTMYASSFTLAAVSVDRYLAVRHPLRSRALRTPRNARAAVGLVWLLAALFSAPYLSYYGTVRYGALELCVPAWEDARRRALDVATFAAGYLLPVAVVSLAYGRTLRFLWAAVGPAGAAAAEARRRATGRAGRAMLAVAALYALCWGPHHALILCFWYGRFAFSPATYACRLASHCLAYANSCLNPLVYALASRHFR
NR2E3 ag-1: agonists of human NR2E3 nuclear receptor. CHO-S Gal4-NCOR/VP16-NR2E3 two-hybrid, luciferase. inhibition of corepressor binding, % at 3.98 µM. 360,000 tested, 0.35% active. AID 602229;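 active = inhibition above the mean of all tested compounds plus 3 SD, cut at about 70% in these data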;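 note: 0% = DMSO with NR2E3 transfected cells and 100% = cells lacking NR2E3 construct; higher means lower luciferase signal from less NR2E3 corepressor binding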
Env fusion inh: blocks HIV Env-driven cell-cell fusion. AID 651610. HeLa-JRFL Env/CEM21 cell fusion, luciferase. 360,000 tested, 1.1% active. inhibition, % at 12.3 µM;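 active = mean replicate inhibition score of at least 50 and every replicate individually at or above 50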;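 note: 0% = plate neutral controls and 100% = maraviroc near 300 nM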
NR2E3 ag-2: activates human photoreceptor nuclear receptor NR2E3 | Q9Y5X4 | GST-NR2E3/biotin-RetCOR TR-FRET, 1536-well | inhibition of corepressor binding, % at 4.78 µM | 320,000 tested, 0.12% active | AID 2300;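 active = percent inhibition above the cutoff of mean plus 3 SD of all tested compounds, set per screening campaign, cut at about 20% in these data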;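 note: 0% = DMSO wells and 100% = biotin wells as full block of FRET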
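Material: NR2E3–RetCOR corepressor complex / Amount: 1.35 nM GST-NR2E3 / Medium: Tris pH 7.5 / Compound: single nominal compound dose of 4.8 µM / Incubation: 5 h at 4 °C / Technique: TR-FRET, Eu(K)-anti-GST donor, streptavidin-D2 acceptor, ex 340, em 617/671 nm / Read-out basis: percent loss of FRET ratio relative to control wells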
FXN GAA850 act: activators of GAA850 frataxin (FXN) promoter; 360,000 tested, 0.56% active; HEK293 lucGAA850 FXN promoter luciferase reporter, 24 h; percent of 10 µM SAHA response; activation, % at 6 µM;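 active = activation above the average of all compounds screened plus 3 SD, cutoff fixed separately per campaign, cut at about 7.5% in these data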;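 note: 0% = DMSO wells and 100% = 10 µM SAHA wells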
V-ATPase pHluor: yeast V-ATPase proton transport regulation by pHLuorin. S. cerevisiae, pHLuorin cytosolic pH fluorescence. response, % at 10 µM. 350,000 tested, 0.37% active. AID 504577; in the data active = response mostly above about 7.3%, no sharp cut-off; inactive = mostly below about 5.4%; note: actives read high
GAA30 counter: activates GAA30 frataxin promoter, counter-screen for GAA850 activators; shares compounds with FXN GAA850 act; HEK293 lucGAA30 FXN promoter luciferase, 24 h; DMSO = 0%, 5 µM ipriflavone = 100%; activation, % at 6 µM; 1,900 tested, 66% active; AID 588350;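 active = mean activation above the mean of solvent-only control wells plus 3 SD, cut at about 22% in these data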;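 note: counterscreen of GAA850 promoter hits where activity marks nonselective or luminescence artifacts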
FXN GAA850 conf: confirmation of GAA850 frataxin (FXN) promoter activators; shares compounds with FXN GAA850 act; HEK293 lucGAA850 FXN promoter luciferase reporter, 24 h; 100% = activation by SAHA; activation, % at 6 µM; 1,900 tested, 86% active;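 active = mean activation above a set limit taken from the primary screen, cut at about 8% in these data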;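 note: 0% = DMSO wells and 100% = 10 µM SAHA wells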
* = called active by the depositor; · = no result shown; [ ] = remark or other dose. An excerpt weighted towards active compounds, which were near 2.2% of everything screened.

SMILES	GalR3 antag	NR2E3 ag-1	Env fusion inh	NR2E3 ag-2	FXN GAA850 act	V-ATPase pHluor	GAA30 counter	FXN GAA850 conf
Cc1[nH]c2ccccc2c1SCC(=O)N1CCCc2ccccc21	·	-18.9	69.0*	0.3	19.7*	-1.6	17.7	10.3*
Fc1ccccc1Nc1nc2ccccc2n2nnnc12	2.6	-101.9	-21.9	5.1	8.2*	4.7	105.7*	42.0*
CN(C)CC(=O)Nc1ccc2c(c1)[C@H]1C[C@H](CC(=O)NCc3ccccc3)O[C@H](CO)[C@H]1O2	·	·	-20.8[16.7 µM]	·	·	·	·	·
CCOc1ccc(NC(=O)c2cc(S(=O)(=O)N3CCCCC3)c[nH]2)cc1	0.6	-1.1	-24.1	2.2	12.5*	-2.5	3.6	2.6
O=C(NCc1ccco1)c1cc(-c2ccccc2)on1	-6.4	-113.8	·	-4.7	9.1*	1.4	104.5*	37.4*
Cc1ccc2cc(F)c(F)c(F)c2n1	-1.9	-7.5	-9.1	·	·	·	·	·
COc1ccc(C(=O)N/C(N)=N/c2nc3ccccc3o2)cc1	-2.4	-43.7	-41.9	-3.4	1.3	-3.9	·	·
CN1[C@@H]2c3ccc(-c4cccnc4)c(=O)n3C[C@@H]2[C@@H](CO)[C@@H]1C(=O)NCC1CCCCC1	·	·	11.9[16.7 µM]	·	·	·	·	·
CNc1nc(NCc2ccccc2)c2sccc2n1	-4.1	1.6	8.3	·	1.8	·	·	·
O=C(C[C@@H]1C[C@@H]2c3cc(NC(=O)Cc4ccncc4)ccc3O[C@@H]2[C@H](CO)O1)NCCc1ccccc1	·	·	5.0[16.7 µM]	·	·	·	·	·
C[C@@H]1CN([C@@H](C)CO)C(=O)Cc2cc(NC(=O)c3ccncc3)ccc2O[C@H]1CN(C)Cc1ccc(C(=O)O)cc1	·	·	-12.8[16.7 µM]	·	·	·	·	·
Cc1cccc(NC(=O)NC2CCCCCCC2)c1	-3.2	-117.1	-88.1	·	7.6*	-2.8	101.8*	36.4*
CCCc1nnc2n1N=C(c1ccc(OC)c(OC)c1)CS2	8.6	1.2	·	-4.0	12.4*	-1.1	35.3*	13.0*
Nc1c(C=C2C=CC(=O)C=C2)c(=O)nc2snc(SCc3ccccc3)n12	-3.3	-59.5	-21.2	4.1	7.7*	9.4	58.9*	15.2*
O=C(Nc1ccc(N2CCCC2)c(Cl)c1)c1ccc([N+](=O)[O-])o1	-1.6	18.2	-140.1	·	17.9*	3.6	117.7*	69.9*
COc1cc2c(cc1OC)CN(C(=O)[C@@H]1[C@H]3C(=O)O[C@H](c4ccccc4)[C@H](c4ccccc4)N3[C@H](c3ccc(OCCO)cc3)[C@@]13C(=O)Nc1ccc(C#CCNC(N)=O)cc13)CC2	·	·	5.5[16.7 µM]	·	·	·	·	·
COc1ccc(C(=O)N2CCN(c3ccc(NC(=O)Cc4ccccc4)cc3)CC2)cc1	-2.0	-18.6	-10.8	-2.1	0.6	-1.3	·	·
O=C(CSc1nc2ccccc2c(=O)[nH]1)N1CCN(S(=O)(=O)c2ccccc2)CC1	·	-6.1	·	0.7	0.5	-1.3	·	·
Nc1nc(CSc2ccccc2)nc(N2CCCCC2)n1	-6.8	-84.9	-23.9	2.9	7.9*	4.3	97.8*	29.2*
CN(c1cccc(NC(=O)CCSc2ccccc2)c1)S(C)(=O)=O	-2.7	-0.9	·	-0.4	-1.3	-3.2	·	·
C[C@H]1CCCCO[C@H](CN(C)Cc2ccccc2)[C@@H](C)CN([C@@H](C)CO)C(=O)c2cc(NC(=O)Nc3ccc(C(F)(F)F)cc3)ccc2O1	·	·	32.0[16.7 µM]	·	·	·	·	·
COc1ncccc1C(=O)NC1CCCc2c1cnn2-c1cc(C)cc(C)c1 (stereo not given)	-7.7	-2.1	10.0	1.3	0.4	-1.4	·	·
CN(C)CC(=O)Nc1ccc2c(c1)[C@H]1C[C@H](CC(=O)NCCN3CCCCC3)O[C@H](CO)[C@H]1O2	·	·	-8.3[16.7 µM]	·	·	·	·	·
CC(C)NC(=O)N(C)C[C@@H]1Oc2ncc(C#Cc3ccccc3F)cc2C(=O)N([C@@H](C)CO)C[C@H]1C	·	·	-19.1[16.7 µM]	·	·	·	·	·
